Measured values pooled from the literature.
Compare with care: the assays were run in different laboratories.

C[C@]12CC[C@H](n3ccnc3)CC1=CC[C@@H]1[C@@H]2CC[C@]2(C)C(n3cnc4ccccc43)=CC[C@@H]12.Cl.Cl
AUC(0-t) (male CD-1 mouse, plasma; oral, 10 mg/kg): 32500 ng·h/mL

NCC(=O)Nc1ccc(-n2nc(C(F)(F)F)cc2-c2ccc3c(ccc4ccccc43)c2)cc1
AUC(0-inf) (mouse, plasma; oral, 80 mg/kg, single dose): 81800 ng·h/mL

CN1CCCCC1Cn1cc(C(=O)c2cc([N+](=O)[O-])ccc2I)c2ccccc21 (racemic)
AUC (mouse, plasma; intravenous, 25 mg/kg): 5830 ng·h/mL

CN[C@H](CC(C)C)C(=O)N[C@H]1C(=O)N[C@@H](CC(N)=O)C(=O)N[C@H]2C(=O)NC3C(=O)N[C@H](C(=O)N[C@H](C(=O)NCCC[N+](C)(C)C)c4cc(O)cc(O)c4-c4cc3ccc4O)[C@H](O)c3ccc(c(Cl)c3)Oc3cc2cc(c3OC2OC(CO)C(O)[C@H](O)[C@@H]2O[C@H]2CC(C)(NCc3ccc(-c4ccc(Cl)cc4)cc3)[C@H](O)[C@H](C)O2)Oc2ccc(cc2Cl)[C@H]1O (some centres unmarked)
AUC (mouse, plasma; intravenous, 50 mg/kg): 430000 ng·h/mL

CCC[C@@](N)(CO)CCc1ccc(OCCCCCC(C)C)cc1
AUC(0-t) (mouse, plasma; oral, 50 mg/kg): 5.02 µM·h

Cc1ncc2n1-c1ccc(Cl)cc1C(c1ccccc1F)=NC2
AUC(0-inf) (mouse, plasma; intravenous, 0.3 mg/kg): 0.15 µM·h

CCN(CC)CCCC[C@H](NC(=O)[C@H](CC(C)C)NC(=O)[C@H](C)NC(=O)[C@H](Cc1ccccc1)NC(=O)c1ccc(C(C)(C)C)cc1)C(=O)N[C@@H](CO)C(=O)OC
AUC(0-inf) (male Swiss mouse, blood; intravenous, 3 mg/kg): 1890 ng·h/mL

Cc1cc(C)nc(Nc2ncc(C(=O)NCCc3c(C)[nH]c4ccccc34)cn2)c1
AUC(0-inf) (C57BL/6 mouse, plasma; intraperitoneal, 8.8 mg/kg): 1050 ng·h/mL
